Reference: ChEMBL document CHEMBL1681781, “Structure based design and syntheses of amino-1H-pyrazole amide derivatives as selective Raf kinase inhibitors in melanoma cells” (Bioorg Med Chem, 2011)

Columns and labels:
[1] = target: T1, Ribosomal protein S6 kinase beta-1 (Homo sapiens, UniProt P23443); assay: inhibition of p70S6K at 10 uM
[2] = Antiproliferative activity against human A375P cells assessed as growth inhibition after 24 hrs by MTT assay; assay type: functional
Method in brief: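 A375P cells kept in DMEM with 10% FBS and 1% penicillin/streptomycin at 37 °C under 5% CO2. Cells lifted with 0.05% trypsin–0.02% EDTA, seeded at 5 × 10^3 cells/well and left 24 h before dosing. Test compounds given as a 3-fold serial dilution over 12 points. Viability read by MTT reduction, absorbance at 590 nm.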

HS27 = assay: Antiproliferative activity against human HS27 cells assessed as growth inhibition after 24 hrs by MTT assay; assay type: functional; settings: HS27, 24 h
[3] = system: RAC-alpha serine/threonine-protein kinase (Homo sapiens), P31749 [S473D]; assay: Inhibition of AKT1 PH S473D mutant at 10 uM
[4] = target: Aurora kinase A (Homo sapiens) (UniProt O14965); assay: Inhibition of Aurora A kinase at 10 uM
[5] = system: Serine/threonine-protein kinase B-raf (Homo sapiens), P15056 [V600E]; assay: Inhibition of b-Raf V599E mutant at 10 uM
[6] = target: Cyclin-dependent kinase 1/cyclin B (Homo sapiens) (UniProt P06493+P14635+Q8WWL7+O95067); assay: Inhibition of CDK1/cyclin B at 10 uM; assay type: protein-complex assay
[7] = target: Cyclin-dependent kinase 2/cyclin E (Homo sapiens) (UniProt P24864+P24941+O96020); assay: Inhibition of CDK2/cyclin E at 10 uM; assay type: protein-complex assay
[8] = target: T2, Mitogen-activated protein kinase 1 (Homo sapiens, UniProt P28482); assay: Inhibition of ERK2 at 10 uM
[9] = target: Focal adhesion kinase 1 (Homo sapiens) (UniProt Q05397); assay: Inhibition of FAK at 10 uM
[10] = target: T3, Glycogen synthase kinase-3 beta (Homo sapiens, UniProt P49841); assay: inhibition of GSK3-beta at 10 uM
[11] = target: Insulin-like growth factor 1 receptor (Homo sapiens) (UniProt P08069); assay: inhibition of IGF-1R at 10 uM
[12] = target: Tyrosine-protein kinase JAK3 (Homo sapiens) (UniProt P52333); assay: inhibition of JAK3 at 10 uM
[13] = target: T4, Vascular endothelial growth factor receptor 2 (Homo sapiens, UniProt P35968); assay: inhibition of KDR at 10 uM
T4 sequence (P35968 whole entry): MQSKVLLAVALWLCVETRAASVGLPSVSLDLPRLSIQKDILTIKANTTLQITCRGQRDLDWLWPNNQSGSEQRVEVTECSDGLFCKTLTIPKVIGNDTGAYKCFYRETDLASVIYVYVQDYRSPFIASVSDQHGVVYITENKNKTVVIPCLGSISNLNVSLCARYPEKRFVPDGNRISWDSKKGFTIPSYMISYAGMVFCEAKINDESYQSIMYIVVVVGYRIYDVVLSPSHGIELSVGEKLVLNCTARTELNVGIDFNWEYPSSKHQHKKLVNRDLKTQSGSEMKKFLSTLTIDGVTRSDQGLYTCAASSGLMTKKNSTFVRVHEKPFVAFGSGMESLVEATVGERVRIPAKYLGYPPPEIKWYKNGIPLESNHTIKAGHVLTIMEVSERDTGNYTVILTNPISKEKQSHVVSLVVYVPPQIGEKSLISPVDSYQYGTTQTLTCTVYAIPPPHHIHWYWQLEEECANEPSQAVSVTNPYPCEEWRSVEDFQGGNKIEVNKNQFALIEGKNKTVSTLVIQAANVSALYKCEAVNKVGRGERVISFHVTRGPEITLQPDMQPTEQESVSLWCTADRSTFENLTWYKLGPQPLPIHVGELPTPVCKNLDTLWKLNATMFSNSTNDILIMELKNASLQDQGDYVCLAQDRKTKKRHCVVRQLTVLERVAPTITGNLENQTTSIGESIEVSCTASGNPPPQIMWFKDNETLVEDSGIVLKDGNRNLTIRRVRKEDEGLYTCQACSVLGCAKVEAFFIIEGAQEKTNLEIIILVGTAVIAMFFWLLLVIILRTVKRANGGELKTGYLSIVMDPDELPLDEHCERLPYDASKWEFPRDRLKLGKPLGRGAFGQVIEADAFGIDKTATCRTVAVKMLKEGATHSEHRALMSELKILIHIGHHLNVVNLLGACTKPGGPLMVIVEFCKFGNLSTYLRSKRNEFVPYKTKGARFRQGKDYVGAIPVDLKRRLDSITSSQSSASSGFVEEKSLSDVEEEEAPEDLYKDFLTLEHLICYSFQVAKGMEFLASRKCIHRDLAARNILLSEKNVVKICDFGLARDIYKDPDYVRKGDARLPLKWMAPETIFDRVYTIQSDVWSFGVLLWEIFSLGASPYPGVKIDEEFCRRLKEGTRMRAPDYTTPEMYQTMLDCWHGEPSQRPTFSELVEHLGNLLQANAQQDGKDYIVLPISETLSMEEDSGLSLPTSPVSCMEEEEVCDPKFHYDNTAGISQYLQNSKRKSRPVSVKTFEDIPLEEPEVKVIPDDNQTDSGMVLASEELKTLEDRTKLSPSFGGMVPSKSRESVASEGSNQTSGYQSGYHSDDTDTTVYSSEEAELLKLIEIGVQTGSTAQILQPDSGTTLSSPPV

[14] = target: T5, Dual specificity mitogen-activated protein kinase kinase 1 (Homo sapiens, UniProt Q02750); assay: inhibition of MEK1 at 10 uM
T5 sequence (Q02750 whole entry): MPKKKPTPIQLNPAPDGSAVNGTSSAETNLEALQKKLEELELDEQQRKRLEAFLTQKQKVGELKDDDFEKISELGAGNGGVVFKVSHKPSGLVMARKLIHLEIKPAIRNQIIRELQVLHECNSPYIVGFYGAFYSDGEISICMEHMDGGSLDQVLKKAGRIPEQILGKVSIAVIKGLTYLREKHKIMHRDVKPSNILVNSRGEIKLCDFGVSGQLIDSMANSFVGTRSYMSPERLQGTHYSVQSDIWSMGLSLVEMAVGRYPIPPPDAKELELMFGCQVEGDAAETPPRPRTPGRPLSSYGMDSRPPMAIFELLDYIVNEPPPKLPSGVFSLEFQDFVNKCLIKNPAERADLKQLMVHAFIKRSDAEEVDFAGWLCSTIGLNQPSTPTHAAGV

[15] = target: Serine/threonine-protein kinase mTOR (Homo sapiens, UniProt P42345); assay: inhibition of mTOR at 10 uM
[16] = inhibition of PKA at 10 uM
[17] = target: T6, Serine/threonine-protein kinase PLK1 (Homo sapiens, UniProt P53350); assay: inhibition of PLK1 at 10 uM
[18] = target: RAF proto-oncogene serine/threonine-protein kinase (Homo sapiens, UniProt P04049); assay: inhibition of RAF1 assessed as [33P]gamma-ATP incorporation into substrate at 10 uM after 40 mins by scintillation counting
[19] = target: T7, Macrophage-stimulating protein receptor (Homo sapiens, UniProt Q04912); assay: inhibition of RON at 10 uM
[20] = target: T8, Proto-oncogene tyrosine-protein kinase ROS (Homo sapiens, UniProt P08922); assay: inhibition of ROS at 10 uM
T8 sequence (P08922 whole entry): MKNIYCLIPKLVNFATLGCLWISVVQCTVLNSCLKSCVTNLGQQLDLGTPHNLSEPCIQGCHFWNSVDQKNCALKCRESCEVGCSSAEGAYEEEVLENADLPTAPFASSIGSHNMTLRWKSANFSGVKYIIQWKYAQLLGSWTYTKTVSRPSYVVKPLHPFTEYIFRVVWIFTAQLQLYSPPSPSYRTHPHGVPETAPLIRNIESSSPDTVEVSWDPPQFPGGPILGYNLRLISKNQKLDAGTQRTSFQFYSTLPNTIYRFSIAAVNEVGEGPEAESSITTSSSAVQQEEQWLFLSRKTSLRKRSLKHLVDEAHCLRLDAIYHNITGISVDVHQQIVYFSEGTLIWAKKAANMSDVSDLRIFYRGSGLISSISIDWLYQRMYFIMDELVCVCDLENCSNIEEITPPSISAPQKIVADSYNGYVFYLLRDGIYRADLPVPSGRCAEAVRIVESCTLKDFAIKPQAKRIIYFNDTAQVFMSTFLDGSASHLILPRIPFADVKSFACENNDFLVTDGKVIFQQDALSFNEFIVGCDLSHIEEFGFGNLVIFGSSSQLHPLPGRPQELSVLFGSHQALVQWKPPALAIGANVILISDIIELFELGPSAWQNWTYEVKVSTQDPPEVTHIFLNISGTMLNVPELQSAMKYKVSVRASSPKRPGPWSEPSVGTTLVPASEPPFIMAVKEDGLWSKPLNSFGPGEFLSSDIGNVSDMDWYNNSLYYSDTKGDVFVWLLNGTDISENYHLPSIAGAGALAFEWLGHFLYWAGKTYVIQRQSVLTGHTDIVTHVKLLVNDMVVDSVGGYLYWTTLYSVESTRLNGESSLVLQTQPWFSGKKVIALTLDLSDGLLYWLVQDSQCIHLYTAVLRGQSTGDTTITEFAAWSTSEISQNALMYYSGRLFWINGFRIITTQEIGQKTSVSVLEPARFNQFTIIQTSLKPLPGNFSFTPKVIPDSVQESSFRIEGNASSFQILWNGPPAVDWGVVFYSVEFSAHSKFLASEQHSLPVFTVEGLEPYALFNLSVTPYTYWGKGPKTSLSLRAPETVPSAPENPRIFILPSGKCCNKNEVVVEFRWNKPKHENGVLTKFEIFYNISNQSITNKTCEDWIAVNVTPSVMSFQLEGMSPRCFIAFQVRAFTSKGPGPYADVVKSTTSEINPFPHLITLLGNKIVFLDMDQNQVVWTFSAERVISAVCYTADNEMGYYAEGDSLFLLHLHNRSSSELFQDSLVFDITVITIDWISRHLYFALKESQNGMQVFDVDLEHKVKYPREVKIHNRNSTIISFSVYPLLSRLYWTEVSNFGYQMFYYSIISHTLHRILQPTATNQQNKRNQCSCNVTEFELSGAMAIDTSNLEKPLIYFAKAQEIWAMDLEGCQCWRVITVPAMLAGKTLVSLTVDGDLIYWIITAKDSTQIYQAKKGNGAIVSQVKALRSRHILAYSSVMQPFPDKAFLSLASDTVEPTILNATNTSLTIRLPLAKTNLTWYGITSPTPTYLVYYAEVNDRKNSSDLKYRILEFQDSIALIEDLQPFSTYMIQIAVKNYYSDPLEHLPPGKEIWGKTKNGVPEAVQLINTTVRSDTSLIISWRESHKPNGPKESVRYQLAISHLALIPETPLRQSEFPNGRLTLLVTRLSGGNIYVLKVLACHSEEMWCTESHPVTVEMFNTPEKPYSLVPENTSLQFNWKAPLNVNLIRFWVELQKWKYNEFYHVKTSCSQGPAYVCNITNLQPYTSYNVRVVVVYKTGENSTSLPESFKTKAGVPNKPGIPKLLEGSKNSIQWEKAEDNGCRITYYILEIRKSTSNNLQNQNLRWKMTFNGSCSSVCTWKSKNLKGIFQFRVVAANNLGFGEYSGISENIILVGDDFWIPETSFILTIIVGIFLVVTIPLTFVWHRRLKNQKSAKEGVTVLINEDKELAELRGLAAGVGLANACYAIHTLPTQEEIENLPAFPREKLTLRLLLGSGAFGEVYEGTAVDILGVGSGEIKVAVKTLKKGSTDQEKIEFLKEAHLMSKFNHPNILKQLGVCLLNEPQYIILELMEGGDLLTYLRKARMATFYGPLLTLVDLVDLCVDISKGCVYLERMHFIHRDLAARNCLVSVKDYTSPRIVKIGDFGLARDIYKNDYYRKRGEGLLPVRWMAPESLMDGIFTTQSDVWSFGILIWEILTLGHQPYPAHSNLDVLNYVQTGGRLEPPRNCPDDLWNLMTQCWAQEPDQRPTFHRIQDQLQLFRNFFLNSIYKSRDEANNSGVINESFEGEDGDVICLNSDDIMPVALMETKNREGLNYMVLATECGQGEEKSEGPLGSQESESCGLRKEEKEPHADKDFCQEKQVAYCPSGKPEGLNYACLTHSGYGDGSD

[21] = target: T9, Tyrosine-protein kinase SYK (Homo sapiens, UniProt P43405); assay: inhibition of SYK at 10 uM
[22] = target: T10, BDNF/NT-3 growth factors receptor (Homo sapiens, UniProt Q16620); assay: inhibition of TRKB at 10 uM
Aurora kinase A = Aurora kinase A (Homo sapiens, UniProt O14965); assay: Inhibition of Aurora A kinase
[23] = target: T11, Hepatocyte growth factor receptor (Homo sapiens, UniProt P08581); assay: Inhibition of c-MET
[24] = target: T12, Proto-oncogene tyrosine-protein kinase Src (Homo sapiens, UniProt P12931); assay: Inhibition of c-Src
T12 sequence (P12931 2-536 limits assumed): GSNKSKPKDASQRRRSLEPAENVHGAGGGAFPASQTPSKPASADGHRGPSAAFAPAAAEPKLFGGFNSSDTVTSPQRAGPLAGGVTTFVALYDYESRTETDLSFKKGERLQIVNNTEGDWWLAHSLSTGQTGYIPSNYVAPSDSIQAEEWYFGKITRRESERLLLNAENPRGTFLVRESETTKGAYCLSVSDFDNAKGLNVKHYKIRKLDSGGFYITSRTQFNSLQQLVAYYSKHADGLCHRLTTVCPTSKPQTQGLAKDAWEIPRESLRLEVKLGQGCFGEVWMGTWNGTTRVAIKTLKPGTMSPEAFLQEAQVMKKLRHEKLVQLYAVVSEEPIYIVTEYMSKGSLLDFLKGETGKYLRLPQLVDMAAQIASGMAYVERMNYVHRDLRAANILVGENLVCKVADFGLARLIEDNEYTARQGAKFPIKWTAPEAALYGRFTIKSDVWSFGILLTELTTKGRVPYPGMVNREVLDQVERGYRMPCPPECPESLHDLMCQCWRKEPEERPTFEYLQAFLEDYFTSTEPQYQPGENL

[25] = target: Cyclin-dependent kinase 1/cyclin B (Homo sapiens, UniProt P06493); assay: Inhibition of CDK1/cyclin B; assay type: protein-complex assay
[26] = target: Cyclin-dependent kinase 2/cyclin E (Homo sapiens, UniProt P24941); assay: Inhibition of CDK2/cyclin E; assay type: protein-complex assay
[27] = target: T2, Mitogen-activated protein kinase 1; assay: Inhibition of ERK2
[28] = target: Receptor-type tyrosine-protein kinase FLT3 (Homo sapiens, UniProt P36888); assay: inhibition of FLT3
[29] = target: T13, Fibroblast growth factor receptor 3 (Homo sapiens, UniProt P22607); assay: inhibition of FGFR3
[30] = target: T3, Glycogen synthase kinase-3 beta; assay: inhibition of GSK3-beta
[31] = target: T4, Vascular endothelial growth factor receptor 2; assay: inhibition of KDR
[32] = target: T5, Dual specificity mitogen-activated protein kinase kinase 1; assay: inhibition of MEK1
[33] = target: T1, Ribosomal protein S6 kinase beta-1; assay: inhibition of p70S6K
[34] = inhibition of PKA
[35] = target: T6, Serine/threonine-protein kinase PLK1; assay: inhibition of PLK1
[36] = target: T7, Macrophage-stimulating protein receptor; assay: inhibition of RON
[37] = target: T8, Proto-oncogene tyrosine-protein kinase ROS; assay: inhibition of ROS
[38] = target: T9, Tyrosine-protein kinase SYK; assay: inhibition of SYK
[39] = target: T10, BDNF/NT-3 growth factors receptor; assay: inhibition of TRKB
[40] = target: T14, Mitogen-activated protein kinase 10 (Homo sapiens, UniProt P53779); assay: inhibition of JNK3
T14 sequence (P53779 whole entry): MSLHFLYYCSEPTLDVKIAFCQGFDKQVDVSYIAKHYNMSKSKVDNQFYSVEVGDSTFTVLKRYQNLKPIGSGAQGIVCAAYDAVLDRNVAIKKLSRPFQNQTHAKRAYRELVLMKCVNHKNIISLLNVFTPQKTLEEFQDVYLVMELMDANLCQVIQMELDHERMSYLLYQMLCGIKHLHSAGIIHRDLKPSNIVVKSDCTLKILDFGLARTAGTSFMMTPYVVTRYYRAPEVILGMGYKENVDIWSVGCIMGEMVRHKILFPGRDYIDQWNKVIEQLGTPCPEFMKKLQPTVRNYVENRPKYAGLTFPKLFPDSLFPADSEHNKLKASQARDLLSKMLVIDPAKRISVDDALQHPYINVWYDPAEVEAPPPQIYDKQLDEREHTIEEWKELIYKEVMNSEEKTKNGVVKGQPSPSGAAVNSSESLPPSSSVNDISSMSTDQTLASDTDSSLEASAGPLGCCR

[41] = target: T15, Mitogen-activated protein kinase 8 (Homo sapiens, UniProt P45983); assay: inhibition of JNK1a1 at 10 uM
[42] = target: T15, Mitogen-activated protein kinase 8; assay: inhibition of JNK1a1; settings: concentration not given here
[43] = target: ALK tyrosine kinase receptor (Homo sapiens) (UniProt Q9UM73); settings: 10 uM
[44] = target: T11, Hepatocyte growth factor receptor; settings: 10 uM
[45] = target: T12, Proto-oncogene tyrosine-protein kinase Src; settings: 10 uM
[46] = target: T13, Fibroblast growth factor receptor 3; settings: 10 uM
[47] = target: Receptor-type tyrosine-protein kinase FLT3 (Homo sapiens) (UniProt P36888); settings: 10 uM
[48] = target: T14, Mitogen-activated protein kinase 10; settings: 10 uM

COc1ccc(Cn2ncc(NC(=O)c3cc(NC(=O)Nc4ccc(Cl)c(C(F)(F)F)c4)ccc3C)c2N)cc1
inhibition [1]: 0%
GI50 [2]: 270 nM
GI50 (HS27): > 30 µM
inhibition [3]: 3.7%
inhibition [4]: 0%
inhibition [5]: 97%
inhibition [6]: 0%
inhibition [7]: 0%
inhibition [8]: 0%
inhibition [9]: 1.5%
inhibition [10]: 1.4%
inhibition [11]: 0.7%
inhibition [12]: 0%
inhibition [13]: 0%
inhibition [14]: 0%
inhibition [15]: 1.2%
inhibition [16]: 0%
inhibition [17]: 6.3%
inhibition [18]: 100%
inhibition [19]: 0%
inhibition [20]: 0%
inhibition [21]: 0%
inhibition [22]: 6.6%
IC50 (Aurora kinase A): < 1 nM
IC50 [23]: 193 nM
IC50 [24]: 4.79 nM
IC50 [25]: 3.2 nM
IC50 [26]: 2.13 nM
IC50 [27]: 11.4 µM
IC50 [28]: < 1 nM
IC50 [29]: 21.5 nM
IC50 [30]: 2.73 nM
IC50 [31]: 9.42 nM
IC50 [32]: 18.2 nM
IC50 [33]: < 1 nM
IC50 [34]: < 1 nM
IC50 [35]: 167 nM
IC50 [36]: 277 nM
IC50 [37]: < 1 nM
IC50 [38]: < 1 nM
IC50 [39]: < 1 nM
IC50 [40]: > 20 µM
IC50 [41]: 1590 nM
inhibition [42]: 7.1%
inhibition [43]: 7.7%
inhibition [44]: 13%
inhibition [45]: 16%
inhibition [46]: 0.1%
inhibition [47]: 13%
inhibition [48]: 13%
